# rRNA inh HTS = inhibits bacterial ribosomal RNA function over humanized ribosomes. E. coli WT GFP vs humanized-ribosome RFP mutants, fluorescence, 24 h; active compounds read low; DMSO median 0, no signal -100. GFP signal change (wild-type ribosome), % (test concentration not listed). 350,000 tested, 1.6% active. AID 720706;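 active = significant combined selectivity score with lowered wild-type GFP, culture density cut under 30%, mutant RFP and density less affected; inactive = any of these conditions unmet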
# FN deposition inh = fibronectin deposition inhibition. AH1F fibroblasts, Alexa488-fibronectin deposition fluorescence, overnight. inhibition, % at 12.6 µM. 350,000 tested, 0.086% active;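 active = mean inhibition across replicates of 30% or more, regardless of how many single replicates reach that level; inconclusive = mean under 30% yet at least half of replicates reach 30%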;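 note: positive control wells lacked labelled fibronectin entirely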
#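 Measured by – fluorescence 485/525 nm · System – AH1F fibroblast monolayer, labelled fibronectin deposition · Amount – 10000 cells per well · Buffer or medium – serum-reduced DMEM (2% serum) · Doses – single dose, pinned · Also added – fluorescent fibronectin at 24 nM final · Schedule – 1 h cell attachment, overnight exposure to compound and label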
# PGC1a acetyl inh = lowers PGC1a acetylation signal in U2OS cells. AlphaScreen anti-acetyl-lysine; with virally co-expressed GCN5 acetyltransferase. inhibition, % at 15.6 µM. 350,000 tested, 0.17% active;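 active = every replicate shows inhibition of at least 40%; inconclusive = mean inhibition at least 40% but some replicate below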;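 note: 0% = neutral control wells and 100% = positive control wells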
# DENV2 CPE = inhibitors of DENV2 cytopathic effect; 350,000 tested, 1.7% active; DENV2-infected cells, cytopathic effect rescue, plate reader; CPE inhibition, % at 9.99 µM; AID 651640; in the data active = CPE inhibition above about 20%, passing the limit was not always enough; inconclusive = no clear call, values can overlap the other calls; tested in BHK-21 cells;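 note: 0% = median of neutral control wells and 100% = median of positive control wells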
# PglD inh = blocks C. jejuni PglD acetyltransferase activity. inhibition, % at 12.5 µM. purified PglD enzyme, DTNB colorimetric CoA detection. 360,000 tested, 0.098% active. AID 602405; in the data active = inhibition above about 16%, passing the limit was not always enough; inconclusive = no clear call, values can overlap the other calls
# HIV Env fusion = inhibitors of HIV Env-mediated cell fusion | HeLa-JRFL Env/CEM21 cell fusion, luciferase | inhibition, % at 12.3 µM | 360,000 tested, 1.1% active | AID 651610;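 active = mean replicate inhibition score of at least 50 and every replicate individually at or above 50; inconclusive = only one of the two criteria met; inactive = mean below 50 and not all replicates reaching 50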;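 note: 0% = plate neutral controls and 100% = maraviroc near 300 nM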
# AID977621 = wild-type E. coli growth inhibition versus H69 humanized strain – H69 mutant RFP, wild-type GFP, cherry-pick, dose response. shares compounds with rRNA inh HTS. 1,900 tested, under 10 active. fluorescence, 24 h. activity change, negative = inhibition at 50 µM;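 active = Wild-type ribosome reporter drop at least double the humanized mutant ribosome reporter drop, growth loss under a set limit; inconclusive = no clear call, values can overlap the other calls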;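 note: wild-type GFP and H69 mutant RFP strains grown together 50/50 in each well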
# AID977628 = E. coli growth inhibition, wild-type GFP versus h24 humanized RFP strain, dose response, h24 mutant RFP vs wild-type GFP, cherry-pick. shares compounds with rRNA inh HTS. E. coli WT GFP strain growth, fluorescence, 24 h. activity change, negative = inhibition at 50 µM. 1,900 tested, under 10 active;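 active = compound lowering the normal-ribosome reporter at least twice as much as the humanized-ribosome reporter, growth loss under a set limit; inconclusive = no clear call, values can overlap the other calls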;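 note: wild-type GFP and h24 humanized RFP strains co-cultured 1 to 1 per well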
# Starred values were filed as active, the others as inactive; ? = inconclusive; · = no result shown; [ ] = remark or other dose. Shown are actives, neighbours in structure and some others; about 3.5% of the full set was active somewhere.
SMILES,rRNA inh HTS,FN deposition inh,PGC1a acetyl inh,DENV2 CPE,PglD inh,HIV Env fusion,AID977621,AID977628
COc1ccc(OC)c(Nc2nc(N)c([N+](=O)[O-])c(N3CCOCC3)n2)c1,-31*,3,7,-4,-1,0,?,·
Cc1ccccc1-c1ccc2c(c1)O[C@@H](CN(C)C)[C@@H](C)CN([C@@H](C)CO)S2(=O)=O,5,-8,-24,-7,4,-4[16.7 µM],·,·
Cc1noc(C)c1NC(=O)Nc1ccc2c(c1)C(=O)N(C)[C@@H]1CC[C@H](CC(=O)N(C)C)O[C@@H]1CO2,4,-30,0,-7,1,-26[16.7 µM],·,·
CN(C)c1ccc(-c2nnn(CC(=O)Nc3ccccc3N3CCOCC3)n2)cc1,-16*,·,1,5,-1,·,-8.9,-13
CCOC(=O)c1ccc(NC(=O)COc2ccc(CNCCO)cc2OCC)cc1,-24*,5,·,1,·,13,-11,-4.7
C[C@@H]1CN([C@@H](C)CO)S(=O)(=O)c2ccc(C3=CCCC3)cc2O[C@@H]1CN(C)S(C)(=O)=O,5,·,-4,·,·,15[16.7 µM],·,·
CN(C)C(CNC(=O)c1ccc([N+](=O)[O-])cc1Cl)c1ccco1 (centres undefined),1,5,·,0,-3,-6,·,·
Cc1nn(C)cc1NC(=O)C[C@@H]1CC[C@H]2[C@H](COc3ccc(NC(=O)C4CCOCC4)cc3C(=O)N2C)O1,0,-16,·,-6,1,11[16.7 µM],·,·
COCC#Cc1ccc2c(c1)O[C@H](CN(C)Cc1ccc(F)cc1)[C@H](C)CN([C@H](C)CO)S2(=O)=O,4,2,-6,-8,-1,0[16.7 µM],·,·
Cc1ccccc1CSCC(=O)NC1CCCC1,·,·,9,·,1,·,·,·
COc1ccc(CNC(=O)c2sc3nc4c(c(C(F)(F)F)c3c2N)CCC4)cc1OC,-19*,8,5,0,5,26,-0.68,3.3
C[C@H](CO)N1C[C@H](C)[C@@H](CN(C)C(=O)CCCN(C)C)OCCCC[C@H](C)Oc2ccc(NC(=O)Nc3cccc4ccccc34)cc2C1=O,-2,·,-11,-2,4,-8[16.7 µM],-7.8,?
O=C(c1ccccc1)C1Oc2ccccc2C2CC(c3cccs3)=NN12 (centres undefined),-21*,-5,-9,·,-5,-24,-0.12,-5.9
COc1cccc(S(=O)(=O)N[C@@H]2CC[C@H](CC(=O)NCc3ccc(F)cc3)O[C@H]2CO)c1,1,·,·,-1,0,-16[16.7 µM],·,·
CN(C)CCCn1c(=O)n(Cc2ccco2)c(=O)c2c3c(sc21)CCCCC3,-26*,-5,-5,18,·,52,-20,?
CCC(=O)N1[C@@H](CO)[C@@H]2c3ccccc3N(C(=O)c3ccncc3)C[C@@H]21,4,·,4,3,2,·,·,·
O=C(C[C@@H]1CC[C@@H](NC(=O)C2CCOCC2)[C@H](CO)O1)NCc1ccncc1,5,·,4,-5,·,·,·,·
CCOc1ccccc1/C=C/c1cc(C(=O)O)c2ccccc2n1,-23*,4,·,-4,·,-8,-5.7,·
COCc1nnc(NC(=O)c2ccc(S(=O)(=O)N3CCCC3)cc2)o1,-23*,6,·,-2,-1,-18,-16,·
CC(=O)c1cccc(NC(=O)COC(=O)CCC(=O)c2ccc(F)cc2)c1,-17*,-13,-1,-5,3,·,-1.8,·
COc1ccc(Oc2nc(-c3ccccc3)ncc2C(=O)O)cc1,7,-3,11,10,·,1,·,·
O=C(O)CCN(Cc1ccccc1)S(=O)(=O)c1ccccc1Cl,-20*,3,2,-3,·,3,-5.7,·
CN1C(=O)c2cc(NC(=O)C3CCCC3)ccc2OC[C@@H]2O[C@H](CC(=O)NCC3CC3)CC[C@H]21,4,1,-2,-9,2,11[16.7 µM],·,·
